Converted amounts (≈) assume the structure as drawn.
Assays:
Haemophilus influenzae = assay: In vitro antibacterial activity against Haemophilus influenzae 11; format: functional
Procedure, shortened: (§1)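 Broth microdilution MIC per NCCLS guidelines; strains from in-house collection (ATCC and hospital isolates) stored at -80 °C; E. coli tested as permeable outer-membrane mutant DC2. MIC taken as lowest concentration preventing visible growth after 18 to 24 h at 37 °C.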

Escherichia coli = assay: In vitro antibacterial activity against Escherichia coli; format: functional; procedure, shortened: as §1
Moraxella catarrhalis = assay: In vitro antibacterial activity against Moraxella catarrhalis RA21; format: functional; procedure, shortened: as §1
Peptide deformylase = target: T1, Peptide deformylase (Escherichia coli, UniProt Q9JN24); assay: Inhibition of the isolated native Escherichia coli peptide deformylase (PDF)
T1 sequence (Q9JN24 whole entry): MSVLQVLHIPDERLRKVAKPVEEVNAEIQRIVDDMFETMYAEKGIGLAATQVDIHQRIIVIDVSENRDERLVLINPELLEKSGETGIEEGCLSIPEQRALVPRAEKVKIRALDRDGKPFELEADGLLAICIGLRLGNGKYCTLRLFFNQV

[1] = target: Angiotensin-converting enzyme (Homo sapiens, UniProt P12821); assay: Inhibition against angiotensin I converting enzyme
Sequence of Angiotensin-converting enzyme (P12821 whole entry): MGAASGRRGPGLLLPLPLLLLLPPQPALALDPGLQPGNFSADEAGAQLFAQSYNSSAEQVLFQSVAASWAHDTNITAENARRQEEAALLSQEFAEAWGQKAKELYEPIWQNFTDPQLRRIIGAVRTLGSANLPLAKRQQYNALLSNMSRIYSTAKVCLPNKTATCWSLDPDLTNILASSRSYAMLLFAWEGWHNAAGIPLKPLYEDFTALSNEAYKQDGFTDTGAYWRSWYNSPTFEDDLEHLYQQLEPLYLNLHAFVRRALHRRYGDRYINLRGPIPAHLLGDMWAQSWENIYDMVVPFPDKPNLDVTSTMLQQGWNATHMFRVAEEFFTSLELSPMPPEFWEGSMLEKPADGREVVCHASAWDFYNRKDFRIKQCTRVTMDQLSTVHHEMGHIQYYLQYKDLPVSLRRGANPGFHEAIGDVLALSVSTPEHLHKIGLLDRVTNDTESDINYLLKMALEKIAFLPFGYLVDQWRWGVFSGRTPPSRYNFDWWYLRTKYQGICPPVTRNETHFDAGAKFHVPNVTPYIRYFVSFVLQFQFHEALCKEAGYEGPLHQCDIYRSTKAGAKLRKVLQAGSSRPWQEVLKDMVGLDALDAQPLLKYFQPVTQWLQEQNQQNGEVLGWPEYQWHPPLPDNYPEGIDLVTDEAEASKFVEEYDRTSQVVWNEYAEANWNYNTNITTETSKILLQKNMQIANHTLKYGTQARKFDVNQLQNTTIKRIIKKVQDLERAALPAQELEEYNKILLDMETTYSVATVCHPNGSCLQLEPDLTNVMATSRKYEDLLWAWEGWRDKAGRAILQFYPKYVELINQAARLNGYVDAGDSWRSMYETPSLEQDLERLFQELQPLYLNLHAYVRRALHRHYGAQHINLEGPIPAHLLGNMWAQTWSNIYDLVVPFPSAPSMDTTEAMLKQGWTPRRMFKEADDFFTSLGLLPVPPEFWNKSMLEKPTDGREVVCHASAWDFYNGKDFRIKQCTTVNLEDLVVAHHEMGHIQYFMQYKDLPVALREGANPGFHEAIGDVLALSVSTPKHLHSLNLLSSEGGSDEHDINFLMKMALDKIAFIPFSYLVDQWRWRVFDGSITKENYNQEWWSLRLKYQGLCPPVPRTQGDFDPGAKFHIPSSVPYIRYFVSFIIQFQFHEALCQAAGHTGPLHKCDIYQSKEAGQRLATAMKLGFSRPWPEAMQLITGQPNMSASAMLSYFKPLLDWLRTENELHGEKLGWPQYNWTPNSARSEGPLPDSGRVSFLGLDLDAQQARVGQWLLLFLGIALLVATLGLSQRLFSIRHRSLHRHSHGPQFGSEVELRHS

[2] = target: T2, Endothelin-converting enzyme 1 (Homo sapiens, UniProt P42892); assay: Inhibition against endothelin-converting enzyme.
T2 sequence (P42892 whole entry): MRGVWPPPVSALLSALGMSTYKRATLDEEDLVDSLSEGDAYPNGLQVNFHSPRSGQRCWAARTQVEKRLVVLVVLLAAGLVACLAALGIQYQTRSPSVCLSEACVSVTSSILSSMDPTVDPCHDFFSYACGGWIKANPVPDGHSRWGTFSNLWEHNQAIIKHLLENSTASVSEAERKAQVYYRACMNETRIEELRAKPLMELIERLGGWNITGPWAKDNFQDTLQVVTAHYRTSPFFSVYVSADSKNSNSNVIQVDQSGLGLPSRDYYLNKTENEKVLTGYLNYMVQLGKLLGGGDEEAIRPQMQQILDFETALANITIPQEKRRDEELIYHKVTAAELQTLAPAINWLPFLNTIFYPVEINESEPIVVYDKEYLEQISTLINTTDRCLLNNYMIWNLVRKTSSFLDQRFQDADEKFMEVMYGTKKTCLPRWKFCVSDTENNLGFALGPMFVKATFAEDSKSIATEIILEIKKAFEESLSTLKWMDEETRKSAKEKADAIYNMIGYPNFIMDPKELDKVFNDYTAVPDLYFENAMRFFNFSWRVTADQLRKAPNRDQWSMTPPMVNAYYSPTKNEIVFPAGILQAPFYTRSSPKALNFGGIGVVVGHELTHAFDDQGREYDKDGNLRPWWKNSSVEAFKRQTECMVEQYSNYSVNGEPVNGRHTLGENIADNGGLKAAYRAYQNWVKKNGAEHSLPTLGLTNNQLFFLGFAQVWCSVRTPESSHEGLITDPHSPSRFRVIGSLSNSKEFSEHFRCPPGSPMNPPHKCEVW

[3] = target: Macrophage metalloelastase (Homo sapiens, UniProt P39900); assay: Inhibition of human macrophage elastase, matrix metalloprotease-12 (MMP-12).
Sequence of Macrophage metalloelastase (P39900 whole entry): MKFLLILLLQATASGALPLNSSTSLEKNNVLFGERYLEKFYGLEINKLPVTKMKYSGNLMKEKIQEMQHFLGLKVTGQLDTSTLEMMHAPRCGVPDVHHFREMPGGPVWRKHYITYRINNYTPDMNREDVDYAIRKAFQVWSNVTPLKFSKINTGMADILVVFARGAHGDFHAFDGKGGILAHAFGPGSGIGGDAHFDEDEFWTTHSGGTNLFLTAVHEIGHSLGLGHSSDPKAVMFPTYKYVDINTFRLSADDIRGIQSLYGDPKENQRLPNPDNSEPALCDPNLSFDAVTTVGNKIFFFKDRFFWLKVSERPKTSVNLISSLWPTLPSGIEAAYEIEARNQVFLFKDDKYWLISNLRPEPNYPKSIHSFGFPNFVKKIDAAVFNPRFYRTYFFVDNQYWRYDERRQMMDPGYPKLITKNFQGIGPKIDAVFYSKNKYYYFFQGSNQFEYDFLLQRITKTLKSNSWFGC

Collagenase 3 = Collagenase 3 (Homo sapiens, UniProt P45452); assay: Inhibition of Collagenase-3, matrix metalloprotease-13 (MMP-13).
Neprilysin = Neprilysin (Homo sapiens, UniProt P08473); assay: Inhibition against neutral endopeptidase
Sequence of Neprilysin (P08473 whole entry): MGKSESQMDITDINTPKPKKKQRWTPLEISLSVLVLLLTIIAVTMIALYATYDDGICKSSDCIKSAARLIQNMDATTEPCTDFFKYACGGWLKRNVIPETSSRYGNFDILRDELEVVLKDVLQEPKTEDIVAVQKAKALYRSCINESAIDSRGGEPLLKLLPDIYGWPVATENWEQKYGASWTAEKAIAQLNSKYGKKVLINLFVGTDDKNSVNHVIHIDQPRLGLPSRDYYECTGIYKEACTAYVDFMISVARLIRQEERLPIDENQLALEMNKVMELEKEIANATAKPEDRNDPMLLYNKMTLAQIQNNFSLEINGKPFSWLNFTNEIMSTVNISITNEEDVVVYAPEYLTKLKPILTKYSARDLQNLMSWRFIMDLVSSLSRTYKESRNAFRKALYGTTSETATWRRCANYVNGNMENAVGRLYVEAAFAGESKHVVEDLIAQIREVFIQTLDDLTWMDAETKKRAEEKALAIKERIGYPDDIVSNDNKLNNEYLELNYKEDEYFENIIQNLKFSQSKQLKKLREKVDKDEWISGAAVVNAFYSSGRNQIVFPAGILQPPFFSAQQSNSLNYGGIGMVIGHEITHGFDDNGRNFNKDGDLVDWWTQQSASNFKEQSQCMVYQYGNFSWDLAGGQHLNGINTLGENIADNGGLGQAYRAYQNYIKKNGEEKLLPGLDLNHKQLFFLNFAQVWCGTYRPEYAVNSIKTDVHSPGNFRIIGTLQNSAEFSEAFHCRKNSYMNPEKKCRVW

Row | SMILES | MIC (Haemophilus influenzae) [µg/mL] | MIC (Escherichia coli) [µg/mL] | MIC (Moraxella catarrhalis) [µg/mL] | IC50 (Peptide deformylase) [nM] | IC50 [1] [nM] | IC50 [2] [nM] | IC50 [3] [nM] | IC50 (Collagenase 3) [nM] | IC50 (Neprilysin) [nM]
1 | O=C(CN1Cc2c(Cl)cccc2N(CCCc2ccccc2)S1(=O)=O)NO | 32 (≈ 78.1 µM) | > 64 | 8 (≈ 19.5 µM) |  |  |  |  |  | 
2 | O=C(CN1Cc2ccccc2NS1(=O)=O)NO | > 64 | > 64 | > 64 | 760 |  |  |  |  | 
3 | O=C(CN1Cc2c(Br)cccc2NC1=O)NO | 16 (≈ 53.3 µM) | 32 (≈ 107 µM) | 4 (≈ 13.3 µM) | 49 |  |  |  |  | 
4 | O=C(CN1Cc2c(Cl)cccc2NC1=O)NO | 8 (≈ 31.3 µM) | 16 (≈ 62.6 µM) | 2 (≈ 7.82 µM) | 310 | 90000 | > 10000 | > 100000 | 460 | > 100000
5 | O=C(CN1Cc2c(Cl)cccc2NS1(=O)=O)NO | 16 (≈ 54.8 µM) | > 64 | 8 (≈ 27.4 µM) | 120 | > 100000 | > 10000 | > 100000 | > 500 | > 100000
6 | O=C(CN1Cc2c(Cl)cccc2N(Cc2ccccc2)S1(=O)=O)NO | 32 (≈ 83.8 µM) | 64 (≈ 168 µM) | 8 (≈ 21 µM) |  |  |  |  |  | 
7 | O=C(CN1Cc2c(F)cccc2NS1(=O)=O)NO | > 64 | > 64 | > 64 | 870 |  |  |  |  | 
8 | O=C(CN1Cc2c(cccc2C(F)(F)F)NS1(=O)=O)NO | 32 (≈ 98.4 µM) | > 64 | 8 (≈ 24.6 µM) | 130 |  |  |  |  | 
9 | NNC(=O)CN1Cc2c(Cl)cccc2NC1=O |  | 50 (≈ 196 µM) |  | 27000 |  |  |  |  | 
10 | O=C(CN1Cc2c(Br)cccc2NS1(=O)=O)NO | > 64 | 32 (≈ 95.2 µM) | 4 (≈ 11.9 µM) | 98 |  |  |  |  | 
11 | CCCCN1c2cccc(Cl)c2CN(CC(=O)NO)S1(=O)=O | 64 (≈ 184 µM) | > 64 | 2 (≈ 5.75 µM) | 590 |  |  |  |  | 
12 | O=C(CN1Cc2c(F)cccc2NC1=O)NO | 64 (≈ 268 µM) | > 64 | 16 (≈ 66.9 µM) | 870 |  |  |  |  | 
13 | O=C(CN1Cc2c(Cl)cccc2N(CC2CC2)S1(=O)=O)NO | 64 (≈ 185 µM) | > 64 | 4 (≈ 11.6 µM) | 110 |  |  |  |  | 
14 | O=C(CN1Cc2c(cccc2C(F)(F)F)NC1=O)NO | 64 (≈ 221 µM) | 64 (≈ 221 µM) | 8 (≈ 27.7 µM) | 230 |  |  |  |  | 
15 | O=C(CN1Cc2c(Br)cccc2N(CC2CC2)S1(=O)=O)NO | 64 (≈ 164 µM) | 64 (≈ 164 µM) | 1 (≈ 2.56 µM) |  |  |  |  |  | 
16 | O=C(CN1Cc2ccccc2NC1=O)NO | > 64 | > 64 | > 64 |  |  |  |  |  | 
